Experimental data from ChEMBL document CHEMBL1152300, “Ligand specificity of constitutive androstane receptor as probed by induced-fit docking and mutagenesis” (J Med Chem, 2008).

What was measured:
[1] = target: T1, Nuclear receptor subfamily 1 group I member 3 (Mus musculus, UniProt O35627, N175A); experiment: Enhancement of steroid receptor co-activator 1 binding to mouse CAR N175A mutant […] at 10 uM by yeast two-hybrid assay; format: cell-based
[2] = target: T2, Nuclear receptor subfamily 1 group I member 3 (Mus musculus, UniProt O35627); experiment: Enhancement of steroid receptor coactivator 1 binding to wild type mouse CAR expressed in HEK293 cells at 2 uM by yeast two-hybrid assay; conditions: hek293, 2 µM
T2 sequence (O35627 whole entry): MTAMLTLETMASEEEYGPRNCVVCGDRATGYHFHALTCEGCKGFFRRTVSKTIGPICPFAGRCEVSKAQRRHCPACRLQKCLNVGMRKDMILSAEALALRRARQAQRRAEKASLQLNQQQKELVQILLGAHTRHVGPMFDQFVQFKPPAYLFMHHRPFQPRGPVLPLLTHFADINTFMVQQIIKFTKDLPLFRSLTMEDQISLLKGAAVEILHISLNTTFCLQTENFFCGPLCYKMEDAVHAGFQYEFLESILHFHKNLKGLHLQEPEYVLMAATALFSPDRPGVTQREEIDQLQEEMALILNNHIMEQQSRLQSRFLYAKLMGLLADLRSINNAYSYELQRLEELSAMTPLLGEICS

[3] = target: T3, Nuclear receptor subfamily 1 group I member 3 (Mus musculus, UniProt O35627, T350M); conditions: HEK293, mouse
T3 sequence (O35627 whole entry T350M): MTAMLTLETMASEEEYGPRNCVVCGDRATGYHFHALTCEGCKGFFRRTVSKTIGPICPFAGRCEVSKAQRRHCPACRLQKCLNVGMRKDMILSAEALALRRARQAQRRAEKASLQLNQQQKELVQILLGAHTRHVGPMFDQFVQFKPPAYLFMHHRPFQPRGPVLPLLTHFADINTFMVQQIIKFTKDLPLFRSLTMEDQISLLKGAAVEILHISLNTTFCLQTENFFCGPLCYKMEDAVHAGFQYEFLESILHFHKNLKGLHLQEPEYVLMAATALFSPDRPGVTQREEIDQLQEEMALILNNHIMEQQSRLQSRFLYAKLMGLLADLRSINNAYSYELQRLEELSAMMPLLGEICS

[4] = target: T4, Nuclear receptor subfamily 1 group I member 3 (Mus musculus, UniProt O35627, S251L); experiment: Decrease in nuclear co-repressor receptor binding to mouse CAR S251L mutant […] at 10 uM by yeast two-hybrid assay; format: cell-based; set-up: scale not given: the % may be the effect or the level left
T4 sequence (O35627 whole entry S251L): as the sequence (O35627 whole entry T350M) above, with S251L, M350T counted along it

[5] = target: T5, Nuclear receptor subfamily 1 group I member 3 (Mus musculus, UniProt O35627, I252L); experiment: (§1) Enhancement of steroid receptor coactivator 1 binding to mouse CAR I252L mutant […] at 10 uM by yeast two-hybrid assay; format: cell-based
T5 sequence (O35627 whole entry I252L): as the sequence (O35627 whole entry T350M) above, with I252L, M350T counted along it

[6] = target: Nuclear receptor subfamily 1 group I member 3 (Mus musculus, UniProt O35627, T350A); conditions: HEK293, mouse
Nuclear receptor subfamily 1 group I member 3 (Mus musculus, UniProt O35627, T350A), sequence (O35627 whole entry T350A): as the sequence (O35627 whole entry T350M) above, with M350A counted along it

[7] = target: T6, Nuclear receptor subfamily 1 group I member 3 (Mus musculus, UniProt O35627, L212A); experiment: Activation of mouse CAR L212A mutant expressed in HEK293 cells at 10 uM by mammalian one-hybrid assay; format: cell-based; conditions: hek293, 10 µM
T6 sequence (O35627 whole entry L212A): as the sequence (O35627 whole entry T350M) above, with L212A, M350T counted along it

[8] = target: T2, Nuclear receptor subfamily 1 group I member 3; experiment: Enhancement of steroid receptor coactivator 1 binding to wild type mouse CAR expressed in HEK293 cells at 1 uM by yeast two-hybrid assay; conditions: read-out: FC
[9] = target: T7, Nuclear receptor subfamily 1 group I member 3 (Mus musculus, UniProt O35627, L253F); conditions: HEK293, mouse
T7 sequence (O35627 whole entry L253F): as the sequence (O35627 whole entry T350M) above, with L253F, M350T counted along it

[10] = target: T8, Nuclear receptor subfamily 1 group I member 3 (Mus musculus, UniProt O35627, L353A); experiment: Effect on steroid receptor coactivator 1 binding to mouse CAR L353A mutant […] at 10 uM by yeast two-hybrid assay; format: cell-based; conditions: read-out: Activity
T8 sequence (O35627 whole entry L353A, the tested form may be a part): as the sequence (O35627 whole entry T350M) above, with M350T, L353A counted along it
Method in brief: (§2)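 Yeast two-hybrid assay. Yeast co-expressing wild-type or mutant mouse CAR LBD and the SRC-1 partner were selected on SD plates lacking leucine and tryptophan. Random colonies were pooled and amplified, then treated with DMSO or test chemical for 3.5 h. β-galactosidase activity was normalized to cell density and set relative to wild-type mCAR + SRC-1 with DMSO (=100). Mean ± standard deviation of two determinations, each in triplicate.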

[11] = target: T7, Nuclear receptor subfamily 1 group I member 3; experiment: Decrease in mouse CAR L253F mutant activation expressed in HEK293 cells at 10 uM by mammalian one-hybrid assay; format: cell-based; conditions: read-out: Activity
Method in brief: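 GAL4-DBD fused to mouse CAR LBD (residues 118-358), wild-type or point mutant, cotransfected with UASx4-tk-luc reporter and pCMVβ into HEK293 cells. Cells were exposed to final 1 µM, 2 µM or 10 µM test chemical, or 0.1% v/v DMSO, for 24 h after transfection. Luciferase was normalized to β-galactosidase and set against empty GAL4 vector (=1.0). Mean ± standard deviation, three independent experiments.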

[12] = target: T5, Nuclear receptor subfamily 1 group I member 3; conditions: HEK293, mouse, read-out: Activity
[13] = target: T2, Nuclear receptor subfamily 1 group I member 3; experiment: Increase in nuclear co-repressor receptor binding to wild type mouse CAR expressed in […] cells at 2 uM by yeast two-hybrid assay; format: cell-based
Method in brief: (§3)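 Yeast two-hybrid: yeast expressing wild-type or mutant mouse CAR LBD plus SRC-1 or NCoR, selected on SD medium lacking Leu and Trp. Pooled colonies treated with DMSO or test chemical for 3.5 h. β-Galactosidase normalized to cell density. SRC-1 reference: wild-type + DMSO = 100. NCoR reference: 10 µM androstenol = 100. Mean ± SD, two independent determinations, each in triplicate.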

[14] = target: T4, Nuclear receptor subfamily 1 group I member 3; experiment: Effect on steroid receptor coactivator 1 binding to mouse CAR S251L mutant […] at 10 uM by yeast two-hybrid assay; format: cell-based; conditions: read-out: Activity; method in brief: as §2
[15] = target: Nuclear receptor subfamily 1 group I member 3 (Mus musculus, UniProt O35627, H213A); conditions: HEK293, mouse
Nuclear receptor subfamily 1 group I member 3 (Mus musculus, UniProt O35627, H213A), sequence (O35627 whole entry H213A): as the sequence (O35627 whole entry T350M) above, with H213A, M350T counted along it

[16] = target: T2, Nuclear receptor subfamily 1 group I member 3; experiment: Enhancement of steroid receptor coactivator 1 binding to wild type mouse CAR expressed in HEK293 cells at 10 uM by yeast two-hybrid assay; conditions: for fold induction at 10 µM: HEK293, mouse, read-out: FC
[17] = target: Nuclear receptor subfamily 1 group I member 3 (Mus musculus, UniProt O35627, F171A); conditions: HEK293, mouse
Nuclear receptor subfamily 1 group I member 3 (Mus musculus, UniProt O35627, F171A), sequence (O35627 whole entry F171A): as the sequence (O35627 whole entry T350M) above, with F171A, M350T counted along it

[18] = target: T3, Nuclear receptor subfamily 1 group I member 3; conditions: HEK293, mouse, read-out: Activity
[19] = target: T2, Nuclear receptor subfamily 1 group I member 3; experiment: Activation of wild type mouse CAR expressed in HEK293 cells at 10 uM by mammalian one-hybrid transactivation assay; conditions: hek293, 10 µM
[20] = target: T5, Nuclear receptor subfamily 1 group I member 3; experiment: as §1; format: cell-based; method in brief: as §3; remark: listed apart in the source
[21] = target: T1, Nuclear receptor subfamily 1 group I member 3; conditions: HEK293, mouse, read-out: Activity
[22] = target: Nuclear receptor subfamily 1 group I member 3 (Mus musculus, UniProt O35627, Y336A); conditions: HEK293, mouse, read-out: Activity
Nuclear receptor subfamily 1 group I member 3 (Mus musculus, UniProt O35627, Y336A), sequence (O35627 whole entry Y336A): as the sequence (O35627 whole entry T350M) above, with Y336A, M350T counted along it

[23] = target: T6, Nuclear receptor subfamily 1 group I member 3; experiment: Decrease in nuclear co-repressor receptor binding to mouse CAR L212A mutant […] at 10 uM by yeast two-hybrid assay; format: cell-based; set-up: scale not given: the % may be the effect or the level left
[24] = target: T8, Nuclear receptor subfamily 1 group I member 3; experiment: Decrease in nuclear co-repressor receptor binding to mouse CAR L353A mutant […] at 10 uM by yeast two-hybrid assay; format: cell-based; conditions: read-out: Activity
Method in brief: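 Yeast expressing wild-type or mutant mouse CAR LBD plus NCoR, selected on SD plates lacking leucine and tryptophan. Pooled colonies treated with DMSO or compound for 3.5 h. β-Galactosidase activity normalized to cell density. Reference is 10 µM androstenol (=100). Mean ± SD of two independent determinations, each in triplicate.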

T1 sequence (O35627 whole entry N175A): as the sequence (O35627 whole entry T350M) above, with N175A, M350T counted along it

SMILES | Activity [1] | FC [2] | activity at 10 µM [3] [%] | Activity [4] | Activity [5] | activity at 10 µM [6] [%] | Activity [7] [%] | fold induction at 1 µM [8] | activity at 10 µM [9] [%] | activity at 10 µM [10] [%] | inhibition at 10 µM [11] [%] | inhibition at 10 µM [12] [%] | fold change (FC) [13] | activity at 10 µM [14] [%] | activity at 10 µM [15] [%] | fold induction at 10 µM [16] | activity at 10 µM [17] [%] | inhibition at 10 µM [18] [%] | inhibition at 10 µM [21] [%] | inhibition at 10 µM [22] [%] | further results
COc1ccc(C(=O)CCCc2ccccc2)cc1 | >= 50% | 2.5 | < 50 | >= 50% | > 150% | < 50 | 50 | 2.5 | < 50 | < 50 | < 50 | 50 | 4 | < 50 | < 50 | 2.5 | < 50 | ≥ 50 | ≥ 50 | ≥ 50 | fold change (FC) [19]: 1.4; Activity [20]: >= 50%
COc1ccccc1CC(CC(=O)Cc1ccccc1)OC (configuration not stated) | > 150% | 2.5 |  | >= 50% | >= 50% | < 50 | < 50 | 2.5 | < 50 | < 50 | < 50 | < 50 | 4 | < 50 | < 50 | 2.5 | < 50 | ≥ 50 | ≥ 50 | ≥ 50 | Activity [23]: >= 50%; inhibition at 10 µM [24]: ≥ 50%; fold change (FC) [19]: 2; Activity [20]: > 50%
Clc1cnc(Oc2ccc(Oc3ncc(Cl)cc3Cl)cc2)c(Cl)c1 |  | 2.5 |  |  |  |  |  | 2.5 |  |  |  |  |  |  |  | 2.5 |  |  |  |  | 
C[C@]12CC[C@@H](O)C[C@@H]1CC[C@@H]1[C@@H]2CC[C@]2(C)C=CC[C@@H]12 [ANDROSTENOL] | > 150% |  | < 50 | >= 50% | > 150% | < 50 |  |  | < 50 | < 50 | < 50 | < 50 |  | < 50 | < 50 |  | < 50 | ≥ 50 | ≥ 50 | ≥ 50 | Activity [23]: >= 50%; Activity ([16]; mouse, hek293, 10 µM): Not Active; inhibition at 10 µM [24]: ≥ 50%
Clc1ccccc1C(c1ccccc1)(c1ccccc1)n1ccnc1 [CLOTRIMAZOLE] |  | 2.5 |  |  |  |  |  | 2.5 |  |  |  |  | 4 |  |  | 2.5 |  |  |  |  | 
COc1ccc(C(c2ccc(OC)cc2)C(Cl)(Cl)Cl)cc1 [METHOXYCHLOR] |  | 2.5 | < 50 | >= 50% | >= 50% | < 50 | 50 | 2.5 | < 50 | < 50 |  | 50 | 4 | < 50 | < 50 | 2.5 | < 50 | ≥ 50 | ≥ 50 | ≥ 50 | Activity [23]: >= 50%; inhibition at 10 µM [24]: ≥ 50%; fold change (FC) [19]: 1.4; Activity [20]: >= 50%
